What is called Ki is a dissociation constant, usually derived from enzyme kinetics or from competition with a known ligand. What is called EC50 is the midpoint of the concentration-response curve.

SMILES strings stand for the structures.

Assay [1] addresses Neuronal acetylcholine receptor; alpha4/beta2 (Rattus norvegicus, UniProt P09483+P12390). Description: Displacement of [3H]epibatidine from alpha4beta2 nAChR in rat cortical membranes by beta counting relative to acetylcholine. The format is cell membranes, Membrane. The procedure, abridged:
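Rat cortex membranes pre-incubated with […] to block α7 sites. Then 30 min r.t. with test compound (10 pM–10 mM), then overnight at 4 °C with 0.075 nM [3H]epibatidine. Nonspecific binding with 100 nM unlabelled epibatidine. Filtered on PEI-soaked GF/C filters and washed; beta counting. Ki fitted from three competition experiments by non-linear least squares; >100 mM when no inhibition up to 100 mM.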

Assay [2] has as its target Neuronal acetylcholine receptor subunit alpha-7 (Rattus norvegicus, UniProt Q05941). Description: Displacement of [125I]-alpha-bungarotoxin from alpha7 nAChR in rat cortical membranes by gamma counting. In kind it is cell membranes, Membrane. The procedure, abridged: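 Rat cortex membranes (two rats per experiment, homogenized and centrifuged twice at 60,000g) in Tris-HCl buffer pH 7 with protease inhibitors. Pre-incubated 30 min r.t. with test compound (10 pM–10 mM), then overnight at r.t. with 1 nM [125I]α-bungarotoxin. Nonspecific binding with […]. Filtered on polyethylenimine-soaked GF/C filters; gamma counting. Ki fitted from three competition experiments by non-linear least squares; >100 mM when no inhibition up to 100 mM.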
On the technique in general: Loss of bound radioactivity is the signal in a displacement assay; it reports binding, not function.

Assay [3] has as its target Neuronal acetylcholine receptor subunit alpha-7 (Homo sapiens, UniProt P36544). Description: Agonist activity at human alpha7 nAChR expressed in rat GH4C1 cells assessed as maximal electric current amplitude at 1 mM by whole-cell patch clamp electrophysiology assay relative to acetylcholine. The following applies: for Activity: GH4-C1. In kind it is functional, cell-based, GH4-C1. In outline: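 GH4C1 cells stably transfected with human α7 subunit; whole-cell patch clamp, holding potential −70 mV, fast gravity-driven perfusion exchanger. Compound applied at 1 mM; current amplitude normalized to that from ACh 1 mM on the same cell. n = 8–12 cells.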

For assay [4], the target named is Neuronal acetylcholine receptor; alpha3/beta4 (Homo sapiens, UniProt P30926+P32297). Description: Displacement of [3H]epibatidine from alpha3beta4 nAChR expressed in human HEK293 cells by beta liquid scintillation counting. The format is cell-based. The procedure, abridged:
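HEK 293 cells transiently transfected with α3 and β4 cDNAs by JetPEI and harvested after 48 h. Compound pre-incubated 5 min, then overnight at 4 °C with 0.25 nM [3H]epibatidine in Tris-HCl pH 7 buffer with 2 mg/ml BSA. Nonspecific binding with 100 nM cold epibatidine. Cells washed seven times with ice-cold PBS; liquid scintillation counting.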

Chain of Neuronal acetylcholine receptor; alpha3/beta4 (P30926 whole entry): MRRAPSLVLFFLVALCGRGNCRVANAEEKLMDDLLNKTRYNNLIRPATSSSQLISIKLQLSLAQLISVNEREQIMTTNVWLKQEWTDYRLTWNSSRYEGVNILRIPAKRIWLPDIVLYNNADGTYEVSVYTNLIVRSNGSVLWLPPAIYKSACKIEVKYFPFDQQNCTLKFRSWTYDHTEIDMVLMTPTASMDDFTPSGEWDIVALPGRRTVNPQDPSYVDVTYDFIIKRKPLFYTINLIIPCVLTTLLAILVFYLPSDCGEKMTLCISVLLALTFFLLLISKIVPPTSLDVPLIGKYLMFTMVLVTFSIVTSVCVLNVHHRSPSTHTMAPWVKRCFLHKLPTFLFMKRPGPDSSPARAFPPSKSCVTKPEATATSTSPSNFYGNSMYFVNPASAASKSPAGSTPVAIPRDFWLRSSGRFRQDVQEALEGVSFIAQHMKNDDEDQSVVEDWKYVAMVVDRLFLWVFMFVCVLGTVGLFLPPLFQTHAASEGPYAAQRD
Chain of Neuronal acetylcholine receptor; alpha3/beta4 (P32297 whole entry): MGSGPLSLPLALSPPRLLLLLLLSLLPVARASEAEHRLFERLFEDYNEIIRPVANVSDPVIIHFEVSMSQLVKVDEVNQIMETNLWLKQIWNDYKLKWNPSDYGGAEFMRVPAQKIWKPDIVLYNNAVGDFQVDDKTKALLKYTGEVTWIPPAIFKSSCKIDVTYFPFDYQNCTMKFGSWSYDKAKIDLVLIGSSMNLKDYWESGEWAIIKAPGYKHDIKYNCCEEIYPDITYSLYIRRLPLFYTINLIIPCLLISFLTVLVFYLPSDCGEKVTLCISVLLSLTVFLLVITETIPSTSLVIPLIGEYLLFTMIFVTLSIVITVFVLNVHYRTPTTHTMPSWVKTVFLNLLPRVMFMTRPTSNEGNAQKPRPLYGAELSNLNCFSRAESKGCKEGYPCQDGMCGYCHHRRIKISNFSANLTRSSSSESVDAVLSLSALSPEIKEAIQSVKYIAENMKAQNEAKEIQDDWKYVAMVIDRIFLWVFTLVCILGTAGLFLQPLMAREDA
Chain of Neuronal acetylcholine receptor subunit alpha-7 (Rattus norvegicus, UniProt Q05941) (Q05941 whole entry): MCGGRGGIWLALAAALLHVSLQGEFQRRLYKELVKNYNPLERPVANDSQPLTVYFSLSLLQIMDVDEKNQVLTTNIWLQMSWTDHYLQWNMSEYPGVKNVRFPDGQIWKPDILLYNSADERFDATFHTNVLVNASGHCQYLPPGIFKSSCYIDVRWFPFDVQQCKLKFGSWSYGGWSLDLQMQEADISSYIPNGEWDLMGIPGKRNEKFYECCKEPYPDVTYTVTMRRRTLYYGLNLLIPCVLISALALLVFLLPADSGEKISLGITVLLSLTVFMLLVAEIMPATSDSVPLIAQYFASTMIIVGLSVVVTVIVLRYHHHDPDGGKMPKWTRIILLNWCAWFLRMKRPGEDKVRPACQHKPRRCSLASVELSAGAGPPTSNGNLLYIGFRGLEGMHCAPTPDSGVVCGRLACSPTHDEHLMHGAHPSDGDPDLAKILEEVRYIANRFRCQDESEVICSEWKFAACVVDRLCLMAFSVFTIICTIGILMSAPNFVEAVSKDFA
Chain of Neuronal acetylcholine receptor; alpha4/beta2 (P09483 whole entry): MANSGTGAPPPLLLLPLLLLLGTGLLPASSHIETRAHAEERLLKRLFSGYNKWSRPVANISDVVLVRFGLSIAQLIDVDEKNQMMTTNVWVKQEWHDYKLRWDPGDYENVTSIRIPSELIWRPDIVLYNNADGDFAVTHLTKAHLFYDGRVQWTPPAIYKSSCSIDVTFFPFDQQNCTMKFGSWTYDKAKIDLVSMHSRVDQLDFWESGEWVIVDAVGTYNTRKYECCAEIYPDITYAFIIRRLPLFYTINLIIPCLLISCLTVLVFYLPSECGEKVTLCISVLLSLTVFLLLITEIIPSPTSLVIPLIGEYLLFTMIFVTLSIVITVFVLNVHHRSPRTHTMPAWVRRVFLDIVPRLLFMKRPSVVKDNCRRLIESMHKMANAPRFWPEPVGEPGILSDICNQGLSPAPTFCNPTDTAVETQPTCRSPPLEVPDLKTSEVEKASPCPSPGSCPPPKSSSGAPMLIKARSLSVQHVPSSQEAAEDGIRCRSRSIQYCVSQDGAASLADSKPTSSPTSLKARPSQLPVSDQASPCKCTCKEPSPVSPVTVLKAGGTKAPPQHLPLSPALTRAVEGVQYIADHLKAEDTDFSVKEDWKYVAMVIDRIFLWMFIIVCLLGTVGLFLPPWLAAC
Chain of Neuronal acetylcholine receptor; alpha4/beta2 (P12390 whole entry): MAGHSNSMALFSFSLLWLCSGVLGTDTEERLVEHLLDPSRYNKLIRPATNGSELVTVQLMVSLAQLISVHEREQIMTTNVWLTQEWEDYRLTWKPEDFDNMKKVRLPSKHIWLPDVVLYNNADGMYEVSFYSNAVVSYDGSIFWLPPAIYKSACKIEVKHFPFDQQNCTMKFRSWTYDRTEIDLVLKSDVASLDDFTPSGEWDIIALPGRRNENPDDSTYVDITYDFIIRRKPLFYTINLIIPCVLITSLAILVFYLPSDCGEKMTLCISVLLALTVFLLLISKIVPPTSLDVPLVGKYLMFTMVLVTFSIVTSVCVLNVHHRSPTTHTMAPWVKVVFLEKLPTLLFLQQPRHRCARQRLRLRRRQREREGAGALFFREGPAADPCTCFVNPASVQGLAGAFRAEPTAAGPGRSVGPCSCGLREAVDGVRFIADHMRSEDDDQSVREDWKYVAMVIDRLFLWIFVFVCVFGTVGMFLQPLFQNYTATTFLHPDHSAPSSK
Chain of Neuronal acetylcholine receptor subunit alpha-7 (Homo sapiens, UniProt P36544) (P36544 whole entry, the tested form may be a part): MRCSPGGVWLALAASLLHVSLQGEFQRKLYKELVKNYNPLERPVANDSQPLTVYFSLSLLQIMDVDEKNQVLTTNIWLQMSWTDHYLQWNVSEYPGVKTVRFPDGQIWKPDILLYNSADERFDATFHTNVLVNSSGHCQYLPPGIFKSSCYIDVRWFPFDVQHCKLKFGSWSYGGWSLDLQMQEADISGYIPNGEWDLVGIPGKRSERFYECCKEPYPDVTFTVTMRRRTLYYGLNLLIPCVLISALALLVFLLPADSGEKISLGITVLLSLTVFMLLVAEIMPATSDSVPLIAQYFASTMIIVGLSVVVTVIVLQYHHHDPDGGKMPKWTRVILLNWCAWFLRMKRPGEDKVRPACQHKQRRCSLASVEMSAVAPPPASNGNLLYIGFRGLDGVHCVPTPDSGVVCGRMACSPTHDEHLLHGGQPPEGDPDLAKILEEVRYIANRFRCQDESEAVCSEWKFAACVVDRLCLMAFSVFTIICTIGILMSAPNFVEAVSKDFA

On to `BrC1=NOC2(C1)CN1CCC2CC1` (racemic), for which the results for the Ki in assay [1] and in assay [2] were 0.64 µM and 0.0135 µM, respectively.
Consider `COC1=NOC2(C1)CN1CCC2CC1` (racemic), for which the Ki in assay [1] is 7.9 µM; in assay [2], 0.0142 µM.
In the case of `c1ccc(C2=NOC3(C2)CN2CCC3CC2)cc1` (racemic), the values for the Ki in assay [1] and in assay [2] were 22 µM and 0.025 µM, respectively.
Take `C[N+]12CCC(CC1)C1(CC(Br)=NO1)C2` (racemic): the Ki in assay [1] is 32.5 µM; in assay [2] it was 0.109 µM.
The like results for `COC1=NOC2(C1)C[N+]1(C)CCC2CC1` (racemic) were, in that order, 175 µM and 0.0914 µM.
Regarding `BrC1=NOC2(C1)CN1CCC2C1` (racemic), the EC50 in assay [3] turned out to be 84.1 µM. The Activity in assay [3] was 76%. Moreover, the results for the Ki in assay [1], in assay [4] and in assay [2] were 5 µM, 13 µM and 0.23 µM, respectively.
In the case of `COC1=NOC2(C1)CN1CCC2C1` (racemic), the Ki in assay [1] was determined as 16 µM; in assay [4], 46 µM; in assay [2], 0.42 µM.
The like results for `c1ccc(C2=NOC3(C2)CN2CCC3C2)cc1` (racemic) were, in that order, 53 µM, 16 µM and 3.6 µM.
Consider `C[N+]12CCC(C1)C1(CC(Br)=NO1)C2` (racemic), for which the figures for the Ki in assay [1] and in assay [2] were 22 µM and 6.2 µM, respectively.
For the compound `COC1=NOC2(C1)C[N+]1(C)CCC2C1` (racemic), the Ki worked out at 20 µM in assay [1] and 2.9 µM in assay [2].
Take `C[N+]12CCC(C1)C1(CC(c3ccccc3)=NO1)C2` (racemic): the Ki in assay [1] is 38 µM; in assay [2], 5.1 µM.
As to `CN1CCCC2(CC(Br)=NO2)C1` (racemic), the Ki in assay [1] was 44 µM; in assay [2], 6.6 µM.
With `COC1=NOC2(CCCN(C)C2)C1` (racemic), the Activity in assay [3] is 7%. Further, the Ki in assay [1] is over 100 µM; in assay [4], 91 µM; in assay [2], 5.5 µM.
Turning to `CN1CCCC2(CC(c3ccccc3)=NO2)C1` (racemic), the Ki in assay [1] was over 100 µM; in assay [2], 30 µM.
`C[N+]1(C)CCCC2(CC(Br)=NO2)C1` (racemic): the inhibitory constant (Ki) in assay [1] was determined as 50 µM; in assay [2] it was 3.7 µM.
On to `COC1=NOC2(CCC[N+](C)(C)C2)C1` (racemic), for which the values for the Ki in assay [1] and in assay [2] were 94 µM and 13 µM, respectively.
Regarding `C[N+]1(C)CCCC2(CC(c3ccccc3)=NO2)C1` (racemic), the Activity in assay [3] is 26%. Moreover, the Ki was over 100 µM in assay [1], 6.6 µM in assay [4] and 0.7 µM in assay [2].
Turning to `BrC1=NOC2(CCCNC2)C1` (racemic), the Ki in assay [1] is 58 µM; in assay [2], 4.3 µM.
Regarding `COC1=NOC2(CCCNC2)C1` (racemic), the Ki is over 100 µM in assay [1], 75 µM in assay [4] and 3.7 µM in assay [2].
Consider `c1ccc(C2=NOC3(CCCNC3)C2)cc1` (racemic), for which the Ki is over 100 µM in assay [1], 43 µM in assay [4] and 4.5 µM in assay [2].

Values taken from ChEMBL document CHEMBL1914381, “New spirocyclic Δ²-isoxazoline derivatives related to selective agonists of α7 neuronal nicotinic acetylcholine receptors” (Eur J Med Chem, 2011).
